Test results published in ChEMBL document CHEMBL4152356, “Amphipathic sulfonamidobenzamides mimicking small antimicrobial marine natural products; investigation of antibacterial and anti-biofilm activity against antibiotic resistant clinical isolates” (Bioorg Med Chem, 2018).

How the values were obtained:
Bacillus subtilis = assay: Antibacterial activity against Bacillus subtilis 168 ATCC 23857 after 48 hrs by microdilution method; assay type: functional; settings: subsp. subtilis str. 168 ATCC 23857, 48 h
Procedure, shortened: (§1)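 Broth microdilution (CLSI M07-A9, modified) in Mueller-Hinton broth; inoculum about 2.5-3 × 10^4 cells/ml mixed 1:1 with serial compound dilutions. Stock solutions in up to 100% DMSO, final DMSO ≤1%. Incubated 35 °C for 48 h.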

[1] = tested on: Staphylococcus epidermidis; assay: Antibacterial activity against methicillin resistant Staphylococcus epidermidis RP62A ATCC 35984/CCUG 31568 after 48 hrs by microdilution method; assay type: functional; settings: RP62A ATCC 35984/CCUG 31568, 48 h
Procedure, shortened: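 Broth microdilution (modified CLSI M07-A9) against the MRSE reference strain. Inoculum of about 2.5-3 × 10^4 cells/ml in Mueller-Hinton broth mixed 1:1 with serial compound dilutions; final DMSO ≤1%. Incubated 35 °C, 48 h.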

[2] = Selectivity index, ratio of EC50 for human RBC to MIC for methicillin resistant Staphylococcus epidermidis RP62A ATCC 35984/CCUG 31568; assay type: toxicity; settings: human red blood cells (RBC), read-out: Selectivity Index
Procedure, shortened: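 SI = hemolytic EC50 / MRSE MIC. Hemolysis: washed human RBCs (heparinized blood, healthy adult donor) at 10% in PBS pH 7.4, mixed 9:1 with serial compound dilutions, 37 °C for 1 h. 0.05% Triton X-100 set 100% lysis, 0.5% DMSO set baseline. MIC from MHB microdilution, 35 °C, […].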

[3] = tested on: Corynebacterium glutamicum; assay: Antibacterial activity against Corynebacterium glutamicum ATCC 13032 after 48 hrs by microdilution method; assay type: functional; settings: ATCC 13032, 48 h; procedure, shortened: as §1
Pseudomonas aeruginosa [4] = assay: Antibacterial activity against Pseudomonas aeruginosa PAO1 DSM 19880 ATCC 15692 after 48 hrs by microdilution method; assay type: functional; settings: PAO1 DSM 19880 ATCC 15692, 48 h; procedure, shortened: as §1
Erythrocyte = assay: Hemolytic activity against human RBC measured after 1 hr; assay type: cell-based
Procedure, shortened: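 Washed human RBCs from a healthy donor (heparinized) at 10% in PBS pH 7.4, mixed 9:1 with serial compound dilutions, 37 °C for 1 h. Baseline set by 0.5% DMSO in 50% PBS, 100% lysis by 0.05% Triton X-100. EC50 is the concentration giving 50% lysis.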

Escherichia coli [5] = assay: Antibacterial activity against Escherichia coli ATCC 25922 after 48 hrs by microdilution method; assay type: functional; settings: ATCC 25922, 48 h; procedure, shortened: as §1
MRC5 = assay: Cytotoxicity against human MRC5 cells after 72 hrs by MTS assay; assay type: cell-based; settings: MRC5, 72 h
Procedure, shortened: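 MRC-5 lung fibroblasts in DMEM with 10% FBS, 37 °C, 5% CO2; seeded at 4000 cells/well, adhered 24 h, medium replaced. Two-fold dilutions up to 100 µg/ml for 72 h, then MTS for 1 h and absorbance at 485 nm. Controls were 1% DMSO (negative) and 0.5% Triton X-100 (positive). EC50 is the concentration giving 50% inhibition of survival.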

Staphylococcus aureus [6] = assay: Antibacterial activity against Staphylococcus aureus ATCC 9144 after 48 hrs by microdilution method; assay type: functional; settings: ATCC 9144, 48 h; procedure, shortened: as §1
Escherichia coli [7] = assay: Antibacterial activity against Escherichia coli clinical isolates after 24 hrs by microdilution method; assay type: functional
Procedure, shortened: (§2)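 Clinical isolate screen by broth microdilution with about 1-1.2 × 10^6 cells/ml and 24 h incubation. MIC is the lowest concentration with no growth. For isolate collections, MIC90 is the MIC inhibiting ≥90% of isolates. Multidrug resistance was defined as resistance to at least […] antimicrobial class.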

Enterococcus sp. = assay: Antibacterial activity against Enterococcus sp. clinical isolates after 24 hrs by microdilution method; assay type: functional; procedure, shortened: as §2
Staphylococcus aureus [8] = assay: Antibacterial activity against Staphylococcus aureus clinical isolates after 24 hrs by microdilution method; assay type: functional; procedure, shortened: as §2
Pseudomonas aeruginosa [9] = assay: Antibacterial activity against Pseudomonas aeruginosa clinical isolates after 24 hrs by microdilution method; assay type: functional; procedure, shortened: as §2
Klebsiella pneumoniae = assay: Antibacterial activity against Klebsiella pneumoniae clinical isolates after 24 hrs by microdilution method; assay type: functional; procedure, shortened: as §2

Cc1cc(C)cc(S(=O)(=O)Nc2ccc(C(=O)NCCNC(=N)N)cc2)c1.Cl
MIC (Bacillus subtilis): 64 µg/mL | MIC [1]: 64 µg/mL | selectivity ratio [2]: > 2 | MIC [3]: 64 µg/mL | MIC (Pseudomonas aeruginosa [4]): > 128 µg/mL | EC50 (Erythrocyte): > 128 µg/mL | MIC (Escherichia coli [5]): > 128 µg/mL | EC50 (MRC5): > 100 µg/mL | MIC (Staphylococcus aureus [6]): 128 µg/mL

CC(C)(C)c1cc(C(C)(C)C)cc(S(=O)(=O)Nc2cccc(C(=O)NCCN)c2)c1.Cl
MIC (Bacillus subtilis): 8 µg/mL | MIC [1]: 8 µg/mL | selectivity ratio [2]: 7 | MIC [3]: 8 µg/mL | MIC (Pseudomonas aeruginosa [4]): 64 µg/mL | EC50 (Erythrocyte): 58 µg/mL | MIC (Escherichia coli [5]): 32 µg/mL | EC50 (MRC5): 16 µg/mL | MIC (Staphylococcus aureus [6]): 16 µg/mL

CC(C)(C)c1cc(C(C)(C)C)cc(S(=O)(=O)N2CCC[C@H]2C(=O)NCCNC(=N)N)c1.Cl
MIC (Bacillus subtilis): 32 µg/mL | MIC [1]: 32 µg/mL | selectivity ratio [2]: > 4 | MIC [3]: 8 µg/mL | MIC (Pseudomonas aeruginosa [4]): 128 µg/mL | EC50 (Erythrocyte): > 128 µg/mL | MIC (Escherichia coli [5]): > 128 µg/mL | EC50 (MRC5): > 100 µg/mL | MIC (Staphylococcus aureus [6]): 64 µg/mL

CC(C)(C)c1cc(C(C)(C)C)cc(S(=O)(=O)Nc2ccccc2C(=O)NCCNC(=N)N)c1.Cl
MIC (Bacillus subtilis): 8 µg/mL | MIC (Escherichia coli [7]): 64 µg/mL | MIC (Enterococcus sp.): 32 µg/mL | MIC [1]: 8 µg/mL | selectivity ratio [2]: 10 | MIC [3]: 4 µg/mL | MIC (Pseudomonas aeruginosa [4]): 64 µg/mL | EC50 (Erythrocyte): 77 µg/mL | MIC (Escherichia coli [5]): 32 µg/mL | EC50 (MRC5): 42 µg/mL | MIC (Staphylococcus aureus [8]): 8 µg/mL | MIC (Staphylococcus aureus [6]): 4 µg/mL | MIC (Pseudomonas aeruginosa [9]): 32 µg/mL | MIC (Klebsiella pneumoniae): 128 µg/mL

CN(c1cccc(C(=O)NCCN)c1)S(=O)(=O)c1cc(C(C)(C)C)cc(C(C)(C)C)c1.Cl
MIC (Bacillus subtilis): 8 µg/mL | MIC [1]: 16 µg/mL | selectivity ratio [2]: 2 | MIC [3]: 8 µg/mL | MIC (Pseudomonas aeruginosa [4]): 32 µg/mL | EC50 (Erythrocyte): 26 µg/mL | MIC (Escherichia coli [5]): 16 µg/mL | EC50 (MRC5): 10 µg/mL | MIC (Staphylococcus aureus [6]): 16 µg/mL

CC(C)(C)c1cc(C(C)(C)C)cc(S(=O)(=O)Nc2ccc(CC(=O)NCCN)cc2)c1.Cl
MIC (Bacillus subtilis): 16 µg/mL | MIC [1]: 16 µg/mL | selectivity ratio [2]: 5 | MIC [3]: 16 µg/mL | MIC (Pseudomonas aeruginosa [4]): 64 µg/mL | EC50 (Erythrocyte): 73 µg/mL | MIC (Escherichia coli [5]): 64 µg/mL | EC50 (MRC5): 20 µg/mL | MIC (Staphylococcus aureus [6]): 32 µg/mL

CC(C)(C)c1cc(C(C)(C)C)cc(S(=O)(=O)Nc2ccccc2C(=O)NCCN)c1.Cl
MIC (Bacillus subtilis): 32 µg/mL | MIC (Escherichia coli [7]): 128 µg/mL | MIC (Enterococcus sp.): 32 µg/mL | MIC [1]: 32 µg/mL | selectivity ratio [2]: 2 | MIC [3]: 16 µg/mL | MIC (Pseudomonas aeruginosa [4]): 128 µg/mL | EC50 (Erythrocyte): 56 µg/mL | MIC (Escherichia coli [5]): 64 µg/mL | EC50 (MRC5): 10 µg/mL | MIC (Staphylococcus aureus [8]): 32 µg/mL | MIC (Staphylococcus aureus [6]): 32 µg/mL | MIC (Pseudomonas aeruginosa [9]): 128 µg/mL | MIC (Klebsiella pneumoniae): 128 µg/mL

CC(C)(C)c1cc(C(=O)Nc2ccccc2C(=O)NCCNC(=N)N)cc(C(C)(C)C)c1.Cl
EC50 (MRC5): 22 µg/mL

CC(C)(C)c1cc(C(C)(C)C)cc(S(=O)(=O)NCc2ccc(C(=O)NCCN)cc2)c1.Cl
MIC (Bacillus subtilis): 8 µg/mL | MIC [1]: 16 µg/mL | selectivity ratio [2]: 6 | MIC [3]: 8 µg/mL | MIC (Pseudomonas aeruginosa [4]): 32 µg/mL | EC50 (Erythrocyte): 92 µg/mL | MIC (Escherichia coli [5]): 32 µg/mL | EC50 (MRC5): 20 µg/mL | MIC (Staphylococcus aureus [6]): 32 µg/mL

CN(c1ccc(C(=O)NCCCN)cc1)S(=O)(=O)c1cc(C(C)(C)C)cc(C(C)(C)C)c1.Cl
MIC (Bacillus subtilis): 8 µg/mL | MIC [1]: 16 µg/mL | selectivity ratio [2]: 2 | MIC [3]: 8 µg/mL | MIC (Pseudomonas aeruginosa [4]): 32 µg/mL | EC50 (Erythrocyte): 28 µg/mL | MIC (Escherichia coli [5]): 16 µg/mL | EC50 (MRC5): 9 µg/mL | MIC (Staphylococcus aureus [6]): 16 µg/mL

CC(C)(C)c1cc(C(C)(C)C)cc(S(=O)(=O)Nc2ccc(C(=O)NCCN)cc2)c1.Cl
MIC (Bacillus subtilis): 16 µg/mL | MIC [1]: 32 µg/mL | selectivity ratio [2]: 2 | MIC [3]: 8 µg/mL | MIC (Pseudomonas aeruginosa [4]): 64 µg/mL | EC50 (Erythrocyte): 63 µg/mL | MIC (Escherichia coli [5]): 64 µg/mL | EC50 (MRC5): 25 µg/mL | MIC (Staphylococcus aureus [6]): 32 µg/mL

CN(c1ccc(C(=O)NCCN)cc1)S(=O)(=O)c1cc(C(C)(C)C)cc(C(C)(C)C)c1.Cl
MIC (Bacillus subtilis): 8 µg/mL | MIC [1]: 16 µg/mL | selectivity ratio [2]: 3 | MIC [3]: 16 µg/mL | MIC (Pseudomonas aeruginosa [4]): 32 µg/mL | EC50 (Erythrocyte): 53 µg/mL | MIC (Escherichia coli [5]): 16 µg/mL | EC50 (MRC5): 5 µg/mL | MIC (Staphylococcus aureus [6]): 16 µg/mL
